Experimental data as given in ChEMBL document CHEMBL2150988, “Preparation and optimization of new 4-(morpholin-4-yl)-(6-oxo-1,6-dihydropyrimidin-2-yl)amide derivatives as PI3Kβ inhibitors” (Bioorg Med Chem Lett, 2012).
Values after ≈ are worked out from the molar mass of the structure shown.

Columns and labels:
[1] = molecular target: Phosphatidylinositol 4,5-bisphosphate 3-kinase catalytic subunit alpha isoform (Homo sapiens, UniProt P42336); experiment: Inhibition of PI3Kalpha
[2] = Inhibition of Akt phosphorylation at S473 in PTEN deficient human PC3 cells; format: cell-based; settings: PC-3
[3] = Equilibrium solubility of the compound in phosphate buffer at pH 7.4 after 16 hrs by HPLC analysis; format: physicochemical
[4] = Drug uptake in PTEN deficient human PC3 cells xenografted SCID mouse tumor at 244 mg/kg, po administered as suspension after 1 hr; format: ADME, organism-based, Neoplasm, PC-3; set-up: dose 244 mg/kg, route oral; settings: tumor (PC3 xenograft), read-out: Drug uptake
Summary of the method: (§1)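 SCID mice bearing PTEN-deficient PC3 prostate tumor xenografts given a single oral dose, either 30 mg/kg in solution or 244 mg/kg in suspension; drug levels in plasma and tumor measured at 1 and 6 h after dosing.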

[5] = Drug uptake in PTEN deficient human PC3 cells xenografted SCID mouse tumor at 30 mg/kg, po administered as solution after 6 hrs; format: ADME, organism-based, Neoplasm, PC-3; set-up: dose 30 mg/kg, route oral; settings: tumor (PC3 xenograft), read-out: Drug uptake; summary of the method: as §1
[6] = Drug metabolism in mouse liver microsomes after 20 mins; format: ADME, Microsome; settings: read-out: Drug metabolism
Summary of the method: (§2)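 Liver microsomes (human or mouse) incubated with compound for 20 min; %lability reported as % of compound metabolized.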

[7] = Efflux ratio of permeability […] in human Caco2/TC7 cells; format: ADME, cell-based
Summary of the method: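 Caco-2 TC7 clone cells grown as a monolayer; compound transport measured in both directions, apical to basolateral (A–B) and basolateral to apical (B–A); apparent permeability (Papp) read out, and efflux ratio derived from the two directional measurements.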

[8] = Drug uptake in PTEN deficient human PC3 cells xenografted SCID mouse tumor at 244 mg/kg, po administered as suspension after 6 hrs; format: ADME, organism-based, Neoplasm, PC-3; set-up: dose 244 mg/kg, route oral; settings: tumor (PC3 xenograft), read-out: Drug uptake; summary of the method: as §1
[9] = molecular target: Phosphatidylinositol 4,5-bisphosphate 3-kinase catalytic subunit beta isoform (Homo sapiens, UniProt P42338); experiment: Inhibition of PI3Kbeta
Phosphatidylinositol 4,5-bisphosphate 3-kinase catalytic subunit beta isoform, sequence (P42338 whole entry, canonical isoform): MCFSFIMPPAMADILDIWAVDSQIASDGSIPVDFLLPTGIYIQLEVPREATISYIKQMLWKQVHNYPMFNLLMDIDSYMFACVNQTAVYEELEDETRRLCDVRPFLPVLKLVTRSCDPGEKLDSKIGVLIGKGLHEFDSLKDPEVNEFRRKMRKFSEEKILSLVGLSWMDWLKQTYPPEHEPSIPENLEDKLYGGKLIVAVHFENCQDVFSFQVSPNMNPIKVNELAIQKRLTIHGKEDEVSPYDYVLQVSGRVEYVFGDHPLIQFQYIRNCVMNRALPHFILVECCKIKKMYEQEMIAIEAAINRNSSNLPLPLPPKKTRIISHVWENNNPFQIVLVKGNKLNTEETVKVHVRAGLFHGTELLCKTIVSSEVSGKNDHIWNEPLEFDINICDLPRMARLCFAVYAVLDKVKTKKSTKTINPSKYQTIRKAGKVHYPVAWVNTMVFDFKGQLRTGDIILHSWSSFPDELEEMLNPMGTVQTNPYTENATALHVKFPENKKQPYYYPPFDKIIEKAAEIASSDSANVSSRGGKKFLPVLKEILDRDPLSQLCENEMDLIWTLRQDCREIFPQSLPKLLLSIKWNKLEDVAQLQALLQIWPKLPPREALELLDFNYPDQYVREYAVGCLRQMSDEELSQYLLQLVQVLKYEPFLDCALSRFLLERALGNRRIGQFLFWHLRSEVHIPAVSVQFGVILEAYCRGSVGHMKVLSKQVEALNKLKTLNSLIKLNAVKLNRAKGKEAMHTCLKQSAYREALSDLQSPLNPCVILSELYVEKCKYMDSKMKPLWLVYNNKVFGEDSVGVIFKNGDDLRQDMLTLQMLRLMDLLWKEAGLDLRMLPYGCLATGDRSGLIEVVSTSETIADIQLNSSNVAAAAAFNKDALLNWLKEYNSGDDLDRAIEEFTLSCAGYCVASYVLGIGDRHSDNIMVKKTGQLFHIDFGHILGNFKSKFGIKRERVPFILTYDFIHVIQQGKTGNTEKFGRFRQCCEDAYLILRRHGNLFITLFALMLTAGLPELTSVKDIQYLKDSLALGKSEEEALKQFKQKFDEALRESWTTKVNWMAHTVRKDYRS

Cytochrome P450 3A4 = Cytochrome P450 3A4 (Homo sapiens, UniProt P08684); experiment: Inhibition of human recombinant CYP3A4; format: ADME
Cytochrome P450 3A4, sequence (P08684 whole entry): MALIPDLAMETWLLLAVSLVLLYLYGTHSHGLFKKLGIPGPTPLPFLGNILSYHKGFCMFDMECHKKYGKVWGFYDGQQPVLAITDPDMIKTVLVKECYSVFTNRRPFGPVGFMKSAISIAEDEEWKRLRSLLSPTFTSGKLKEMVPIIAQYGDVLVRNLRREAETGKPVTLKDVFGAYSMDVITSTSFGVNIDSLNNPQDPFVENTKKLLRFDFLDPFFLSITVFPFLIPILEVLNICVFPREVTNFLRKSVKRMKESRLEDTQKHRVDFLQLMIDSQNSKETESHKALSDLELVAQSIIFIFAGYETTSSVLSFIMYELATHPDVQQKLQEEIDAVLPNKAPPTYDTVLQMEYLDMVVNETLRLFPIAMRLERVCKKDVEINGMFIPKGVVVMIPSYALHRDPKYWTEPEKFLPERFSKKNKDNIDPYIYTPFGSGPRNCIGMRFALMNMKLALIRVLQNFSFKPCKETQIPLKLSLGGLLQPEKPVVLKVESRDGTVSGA

[10] = Apparent permeability across human Caco2/TC7 cells; format: ADME, cell-based; settings: Caco-2
Summary of the method: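 Caco-2 TC7 clone monolayers; transport measured in both apical-to-basolateral and basolateral-to-apical directions, giving Papp (nm/s) and an efflux ratio.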

[11] = Plasma concentration in SCID mouse xenografted with PTEN deficient human PC3 cells at 30 mg/kg, po administered as solution after 6 hrs; format: ADME, organism-based, PC-3; set-up: dose 30 mg/kg, route oral; summary of the method: as §1
[12] = Drug metabolism in human liver microsomes after 20 mins; format: ADME, Microsome; settings: read-out: Drug metabolism; summary of the method: as §2
Mus musculus [13] = experiment: Inhibition of Akt phosphorylation at S473 in PTEN deficient human PC3 cells xenografted SCID mouse tumor at 30 mg/kg, po administered as solution after 1 hr; format: functional; settings: PC-3, 1 h
[14] = Plasma concentration in SCID mouse xenografted with PTEN deficient human PC3 cells at 244 mg/kg, po administered as suspension after 6 hrs; format: ADME, organism-based, PC-3; set-up: dose 244 mg/kg, route oral; summary of the method: as §1
Mus musculus [15] = experiment: Inhibition of Akt phosphorylation at S473 in PTEN deficient human PC3 cells xenografted SCID mouse tumor at 244 mg/kg, po administered as suspension after 1 hr; format: functional; settings: PC-3, 1 h
[16] = molecular target: T1, Phosphatidylinositol 4,5-bisphosphate 3-kinase catalytic subunit delta isoform (Homo sapiens, UniProt O00329); experiment: Inhibition of PI3Kdelta
T1 sequence (O00329 whole entry): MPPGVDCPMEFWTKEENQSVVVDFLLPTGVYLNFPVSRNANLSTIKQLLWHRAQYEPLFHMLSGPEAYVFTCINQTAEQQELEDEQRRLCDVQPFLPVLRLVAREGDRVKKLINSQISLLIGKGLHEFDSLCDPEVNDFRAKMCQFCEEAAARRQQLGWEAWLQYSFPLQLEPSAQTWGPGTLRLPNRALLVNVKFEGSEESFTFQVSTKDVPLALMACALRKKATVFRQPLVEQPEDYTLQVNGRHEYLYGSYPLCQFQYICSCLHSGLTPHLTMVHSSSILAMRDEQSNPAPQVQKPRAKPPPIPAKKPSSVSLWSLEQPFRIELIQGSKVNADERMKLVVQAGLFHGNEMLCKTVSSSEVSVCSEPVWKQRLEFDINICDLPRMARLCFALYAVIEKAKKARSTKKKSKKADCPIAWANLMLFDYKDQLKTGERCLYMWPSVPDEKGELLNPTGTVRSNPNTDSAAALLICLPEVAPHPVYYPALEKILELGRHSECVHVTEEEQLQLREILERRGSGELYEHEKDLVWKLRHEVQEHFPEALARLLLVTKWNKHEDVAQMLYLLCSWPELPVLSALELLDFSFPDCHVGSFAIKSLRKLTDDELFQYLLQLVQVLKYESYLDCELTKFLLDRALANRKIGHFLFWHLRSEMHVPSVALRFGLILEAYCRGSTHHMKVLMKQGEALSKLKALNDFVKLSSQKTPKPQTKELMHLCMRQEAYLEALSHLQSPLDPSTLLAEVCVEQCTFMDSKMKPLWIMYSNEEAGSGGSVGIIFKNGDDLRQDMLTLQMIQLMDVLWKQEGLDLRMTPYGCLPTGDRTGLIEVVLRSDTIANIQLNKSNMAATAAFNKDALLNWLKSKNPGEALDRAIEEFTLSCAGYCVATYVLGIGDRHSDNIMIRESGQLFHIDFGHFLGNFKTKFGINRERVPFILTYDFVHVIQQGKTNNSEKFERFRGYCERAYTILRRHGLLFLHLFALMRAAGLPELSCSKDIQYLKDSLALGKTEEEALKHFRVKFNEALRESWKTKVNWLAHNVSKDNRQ

Mus musculus [17] = experiment: Inhibition of Akt phosphorylation at S473 in PTEN deficient human PC3 cells xenografted SCID mouse tumor at 30 mg/kg, po administered as solution after 6 hrs; format: functional; settings: PC-3, 6 h
[18] = Plasma concentration in SCID mouse xenografted with PTEN deficient human PC3 cells at 30 mg/kg, po administered as solution after 1 hr; format: ADME, organism-based, PC-3; set-up: dose 30 mg/kg, route oral; summary of the method: as §1
Mus musculus [19] = experiment: Hepatic clearance in SCID mouse at 3 mg/kg, iv; format: ADME, organism-based, Liver; set-up: dose 3 mg/kg, route intravenous; settings: in vivo
[20] = Volume of distribution at steady state in SCID mouse at 3 mg/kg, iv; format: ADME, organism-based; set-up: dose 3 mg/kg, route intravenous; settings: in vivo, read-out: Vdss
[21] = Terminal elimination half life in SCID mouse at 10 mg/kg, po; format: ADME, organism-based; set-up: dose 10 mg/kg, route oral; settings: in vivo, read-out: beta t1/2 (converted)
Mus musculus [22] = experiment: Inhibition of Akt phosphorylation at T308 in PTEN deficient human PC3 cells xenografted SCID mouse tumor at 244 mg/kg, po administered as suspension after 1 hr; format: functional; settings: PC-3, 1 h
[23] = Drug uptake in PTEN deficient human PC3 cells xenografted SCID mouse tumor at 30 mg/kg, po administered as solution after 1 hr; format: ADME, organism-based, Neoplasm, PC-3; set-up: dose 30 mg/kg, route oral; settings: tumor (PC3 xenograft), read-out: Drug uptake; summary of the method: as §1
[24] = molecular target: Phosphatidylinositol 4,5-bisphosphate 3-kinase catalytic subunit gamma isoform (Homo sapiens, UniProt P48736); experiment: Inhibition of PI3Kgamma
Phosphatidylinositol 4,5-bisphosphate 3-kinase catalytic subunit gamma isoform, sequence (P48736 whole entry, canonical isoform): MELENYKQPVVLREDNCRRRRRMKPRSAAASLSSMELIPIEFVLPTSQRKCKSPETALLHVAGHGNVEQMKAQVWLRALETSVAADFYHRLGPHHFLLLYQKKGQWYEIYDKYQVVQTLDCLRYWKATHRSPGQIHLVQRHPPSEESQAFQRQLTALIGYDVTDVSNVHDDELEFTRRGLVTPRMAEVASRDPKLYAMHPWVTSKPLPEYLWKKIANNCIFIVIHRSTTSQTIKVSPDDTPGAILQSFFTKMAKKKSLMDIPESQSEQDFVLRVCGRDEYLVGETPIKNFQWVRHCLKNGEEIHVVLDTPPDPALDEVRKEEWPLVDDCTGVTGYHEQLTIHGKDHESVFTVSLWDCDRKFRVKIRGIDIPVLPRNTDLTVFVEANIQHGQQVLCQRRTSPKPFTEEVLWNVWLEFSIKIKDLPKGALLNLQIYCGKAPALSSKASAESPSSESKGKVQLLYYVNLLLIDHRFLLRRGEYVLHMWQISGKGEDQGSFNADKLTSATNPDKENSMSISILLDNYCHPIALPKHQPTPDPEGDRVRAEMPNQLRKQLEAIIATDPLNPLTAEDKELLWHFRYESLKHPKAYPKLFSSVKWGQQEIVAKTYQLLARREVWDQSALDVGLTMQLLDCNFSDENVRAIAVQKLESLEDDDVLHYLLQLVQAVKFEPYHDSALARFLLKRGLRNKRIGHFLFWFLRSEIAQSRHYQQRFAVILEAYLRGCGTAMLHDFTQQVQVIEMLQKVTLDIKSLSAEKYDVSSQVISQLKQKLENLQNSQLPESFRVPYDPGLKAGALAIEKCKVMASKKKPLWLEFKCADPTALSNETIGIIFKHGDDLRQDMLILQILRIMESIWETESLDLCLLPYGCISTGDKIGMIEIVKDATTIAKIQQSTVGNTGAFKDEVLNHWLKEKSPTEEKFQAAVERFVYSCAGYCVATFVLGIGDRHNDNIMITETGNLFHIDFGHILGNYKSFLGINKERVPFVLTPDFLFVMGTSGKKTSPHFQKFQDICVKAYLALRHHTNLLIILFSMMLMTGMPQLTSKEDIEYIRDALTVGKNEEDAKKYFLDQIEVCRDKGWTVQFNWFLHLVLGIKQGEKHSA

Mus musculus [25] = experiment: Inhibition of Akt phosphorylation at T308 in PTEN deficient human PC3 cells xenografted SCID mouse tumor at 244 mg/kg, po administered as suspension after 6 hrs; format: functional; settings: PC-3, 6 h
Mus musculus [26] = experiment: Inhibition of Akt phosphorylation at S473 in PTEN deficient human PC3 cells xenografted SCID mouse tumor at 244 mg/kg, po administered as suspension after 6 hrs; format: functional; settings: PC-3, 6 h
[27] = Oral bioavailability in SCID mouse at 10 mg/kg; format: ADME, organism-based; settings: in vivo
[28] = Plasma concentration in SCID mouse xenografted with PTEN deficient human PC3 cells at 244 mg/kg, po administered as suspension after 1 hr; format: ADME, organism-based, PC-3; set-up: dose 244 mg/kg, route oral; summary of the method: as §1
Mus musculus [29] = experiment: Inhibition of Akt phosphorylation at T308 in PTEN deficient human PC3 cells xenografted SCID mouse tumor at 30 mg/kg, po administered as solution after 1 hr; format: functional; settings: PC-3, 1 h
Mus musculus [30] = experiment: Inhibition of Akt phosphorylation at T308 in PTEN deficient human PC3 cells xenografted SCID mouse tumor at 30 mg/kg, po administered as solution after 6 hrs; format: functional; settings: PC-3, 6 h

Phosphatidylinositol 4,5-bisphosphate 3-kinase catalytic subunit alpha isoform, sequence (P42336 whole entry, canonical isoform): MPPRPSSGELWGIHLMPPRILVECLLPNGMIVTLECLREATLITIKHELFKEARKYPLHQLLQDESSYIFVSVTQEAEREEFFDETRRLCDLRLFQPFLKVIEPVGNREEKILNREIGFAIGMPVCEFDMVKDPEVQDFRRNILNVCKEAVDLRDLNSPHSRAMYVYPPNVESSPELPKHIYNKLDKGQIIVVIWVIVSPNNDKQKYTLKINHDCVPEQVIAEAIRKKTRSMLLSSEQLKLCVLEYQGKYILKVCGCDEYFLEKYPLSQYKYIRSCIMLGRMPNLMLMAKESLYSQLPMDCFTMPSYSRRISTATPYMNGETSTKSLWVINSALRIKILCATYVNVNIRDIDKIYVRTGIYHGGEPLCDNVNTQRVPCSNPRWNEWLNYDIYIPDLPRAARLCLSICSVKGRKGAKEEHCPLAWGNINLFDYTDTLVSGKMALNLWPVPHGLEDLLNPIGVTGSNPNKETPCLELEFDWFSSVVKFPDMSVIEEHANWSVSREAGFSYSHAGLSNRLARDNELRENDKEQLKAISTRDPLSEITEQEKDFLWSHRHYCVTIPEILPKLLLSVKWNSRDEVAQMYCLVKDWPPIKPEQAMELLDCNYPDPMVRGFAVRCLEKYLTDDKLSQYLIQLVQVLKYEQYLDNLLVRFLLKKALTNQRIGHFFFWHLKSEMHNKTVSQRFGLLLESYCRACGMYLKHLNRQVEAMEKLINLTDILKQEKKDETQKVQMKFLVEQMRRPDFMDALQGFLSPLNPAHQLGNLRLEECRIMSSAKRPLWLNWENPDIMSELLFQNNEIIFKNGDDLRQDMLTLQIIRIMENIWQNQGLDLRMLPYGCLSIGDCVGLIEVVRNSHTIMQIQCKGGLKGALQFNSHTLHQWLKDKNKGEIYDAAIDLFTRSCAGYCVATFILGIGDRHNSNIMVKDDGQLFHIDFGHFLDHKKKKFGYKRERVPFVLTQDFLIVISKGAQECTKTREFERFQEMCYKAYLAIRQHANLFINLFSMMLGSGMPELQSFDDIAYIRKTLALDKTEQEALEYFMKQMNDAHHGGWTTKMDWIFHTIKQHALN

## Cn1c(CC(=O)Nc2ccc(F)c(Cl)c2)nc(N2CCOCC2)cc1=O
[1]
  IC50: > 10000 nM
[2]
  IC50: 79 nM
[3]
  solubility thermodynamic at 16 h: 5 µM (≈ 1.9 µg/mL)
[4]
  concentration at 1 h: 6 µM
[5]
  concentration at 6 h: 1 µM
[6]
  metabolised at 20 min: 12%
[7]
  Ratio: 4
[8]
  concentration at 6 h: 1.7 µM
[9]
  IC50: 42 nM
Cytochrome P450 3A4
  IC50: > 40000 nM
[10]
  Papp: 6.6 ×10⁻⁶ cm/s
[11]
  concentration at 6 h: 0.4 µM
[12]
  metabolised at 20 min: 44%
Mus musculus [13]
  inhibition in vivo at 30 mg/kg: 91%
[14]
  concentration at 6 h: 1.6 µM
Mus musculus [15]
  inhibition in vivo at 244 mg/kg: 73%
[16]
  IC50: 2210 nM
Mus musculus [17]
  inhibition in vivo at 30 mg/kg: 0%
[18]
  concentration at 1 h: 10 µM
Mus musculus [19]
  CLH: 26.7 mL/min/kg
[20]
  Vd: 1.3 L/kg
[21]
  half-life: 1.4 h
Mus musculus [22]
  inhibition in vivo at 244 mg/kg: 63%
[23]
  concentration at 1 h: 11 µM
[24]
  IC50: 8280 nM
Mus musculus [25]
  inhibition in vivo at 244 mg/kg: 0%
Mus musculus [26]
  inhibition in vivo at 244 mg/kg: 0%
[27]
  bioavailability: 52%
[28]
  concentration at 1 h: 4.5 µM
Mus musculus [29]
  inhibition in vivo at 30 mg/kg: 86%
Mus musculus [30]
  inhibition in vivo at 30 mg/kg: 23%
